Active and inactive are the calls of the source. No cut-off for these calls is given here.
Key:
NCI-H522 = assay: Antitumor activity against human NCI-H522 cells assessed as cell growth inhibition at 10 uM incubated for 48 hrs by sulforhodamine B assay; format: functional; details: read-out: GI
Procedure, shortened: (§1)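 NCI Drug Evaluation Branch protocol: primary single-dose screen at 10 μM across a 57-line human cancer panel. Drug exposure is 48 h. Cell growth and viability are read by sulforhodamine B assay. Data are given as a mean graph of percent growth of treated cells and reported as percentage growth inhibition (GI%).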

LOX IMVI = assay: Antitumor activity against human LOX IMVI cells assessed as cell growth inhibition at 10 uM incubated for 48 hrs by sulforhodamine B assay; format: functional; details: read-out: GI; procedure, shortened: as §1
DU-145 = assay: Antitumor activity against human DU-145 cells assessed as cell growth inhibition at 10 uM incubated for 48 hrs by sulforhodamine B assay; format: functional; details: read-out: GI; procedure, shortened: as §1
HOP-62 = assay: Antitumor activity against human HOP62 cells assessed as cell growth inhibition at 10 uM incubated for 48 hrs by sulforhodamine B assay; format: functional; details: read-out: GI; procedure, shortened: as §1
MDA-MB-231 = assay: Antitumor activity against human MDA-MB-231/ATCC cells assessed as cell growth inhibition at 10 uM incubated for 48 hrs by sulforhodamine B assay; format: functional; details: read-out: GI; procedure, shortened: as §1
RPMI-8226 = assay: Antitumor activity against human RPMI8226 cells assessed as cell growth inhibition at 10 uM incubated for 48 hrs by sulforhodamine B assay; format: functional; details: read-out: GI; procedure, shortened: as §1
Carbonic anhydrase 9 = Carbonic anhydrase 9 (Homo sapiens, UniProt Q16790); assay: Inhibition of recombinant human carbonic anhydrase 9 preincubated with enzyme for 15 mins by phenol red dye based stopped flow CO2 hydrase assay
SK-MEL-5 = assay: Antitumor activity against human SK-MEL-5 cells assessed as cell growth inhibition at 10 uM incubated for 48 hrs by sulforhodamine B assay; format: functional; details: read-out: GI; procedure, shortened: as §1
NCI-H322M = assay: Antitumor activity against human NCI-H322M cells assessed as cell growth inhibition at 10 uM incubated for 48 hrs by sulforhodamine B assay; format: functional; details: read-out: GI; procedure, shortened: as §1
SF-539 = assay: Antitumor activity against human SF539 cells assessed as cell growth inhibition at 10 uM incubated for 48 hrs by sulforhodamine B assay; format: functional; details: read-out: GI; procedure, shortened: as §1
RXF 393 = assay: Antitumor activity against human RXF 393 cells assessed as cell growth inhibition at 10 uM incubated for 48 hrs by sulforhodamine B assay; format: functional; details: read-out: GI; procedure, shortened: as §1
PC-3 = assay: Antitumor activity against human PC-3 cells assessed as cell growth inhibition at 10 uM incubated for 48 hrs by sulforhodamine B assay; format: functional; details: read-out: GI; procedure, shortened: as §1
KM12 = assay: Antitumor activity against human KM12 cells assessed as cell growth inhibition at 10 uM incubated for 48 hrs by sulforhodamine B assay; format: functional; details: read-out: GI; procedure, shortened: as §1
[1] = target: Cyclin-dependent kinase 2/cyclin E1 (Homo sapiens, UniProt P24941); assay: Inhibition of CDK2/cyclin E (unknown origin) expressed in baculovirus infected Sf21 insect cells using histone H1 as substrate in presence of [gamma33P]ATP
Carbonic anhydrase 1 = Carbonic anhydrase 1 (Homo sapiens, UniProt P00915); assay: Inhibition of recombinant human carbonic anhydrase 1 preincubated with enzyme for 15 mins by phenol red dye based stopped flow CO2 hydrase assay
Carbonic anhydrase 1, sequence (P00915 whole entry): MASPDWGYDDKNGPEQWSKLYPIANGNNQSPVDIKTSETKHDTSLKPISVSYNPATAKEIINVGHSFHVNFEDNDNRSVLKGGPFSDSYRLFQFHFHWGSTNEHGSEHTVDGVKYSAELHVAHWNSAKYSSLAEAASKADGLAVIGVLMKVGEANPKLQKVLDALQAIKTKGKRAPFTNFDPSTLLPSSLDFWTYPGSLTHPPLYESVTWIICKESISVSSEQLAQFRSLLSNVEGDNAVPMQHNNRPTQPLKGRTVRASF

BT-549 = assay: Antitumor activity against human BT-549 cells assessed as cell growth inhibition at 10 uM incubated for 48 hrs by sulforhodamine B assay; format: functional; details: read-out: GI; procedure, shortened: as §1
MOLT-4 = assay: Antitumor activity against human MOLT4 cells assessed as cell growth inhibition at 10 uM incubated for 48 hrs by sulforhodamine B assay; format: functional; details: read-out: GI; procedure, shortened: as §1
IGROV-1 = assay: Antitumor activity against human IGROV1 cells assessed as cell growth inhibition at 10 uM incubated for 48 hrs by sulforhodamine B assay; format: functional; details: read-out: GI; procedure, shortened: as §1
OVCAR-8 = assay: Antitumor activity against human OVCAR-8 cells assessed as cell growth inhibition at 10 uM incubated for 48 hrs by sulforhodamine B assay; format: functional; details: read-out: GI; procedure, shortened: as §1
UO-31 = assay: Antitumor activity against human UO-31 cells assessed as cell growth inhibition at 10 uM incubated for 48 hrs by sulforhodamine B assay; format: functional; details: read-out: GI
Procedure, shortened: (§2)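 NCI one-dose screen: 57-cell-line panel exposed at 10 μM for 48 h, Drug Evaluation Branch protocol. Growth and viability read by sulforhodamine B; data given as percent growth inhibition from the mean-graph of percent growth of treated cells.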

SNB-75 = assay: Antitumor activity against human SNB-75 cells assessed as cell growth inhibition at 10 uM incubated for 48 hrs by sulforhodamine B assay; format: functional; details: read-out: GI; procedure, shortened: as §2
U-251 = assay: Antitumor activity against human U251 cells assessed as cell growth inhibition at 10 uM incubated for 48 hrs by sulforhodamine B assay; format: functional; details: read-out: GI; procedure, shortened: as §2
CDK9/cyclin T1 = CDK9/cyclin T1 (Homo sapiens, UniProt P50750); assay: Inhibition of human full-length N-terminal GST/His6-tagged CDK9 (1 to 372 residues)/His6-tagged Cyclin-T1 (1 to 726 residues) expressed in sf9 cells using (YSPTSPS)2KK peptide as substrate in presence of [gamma33P]ATP
CDK9/cyclin T1, sequence (O60563 whole entry, the tested form may be a part): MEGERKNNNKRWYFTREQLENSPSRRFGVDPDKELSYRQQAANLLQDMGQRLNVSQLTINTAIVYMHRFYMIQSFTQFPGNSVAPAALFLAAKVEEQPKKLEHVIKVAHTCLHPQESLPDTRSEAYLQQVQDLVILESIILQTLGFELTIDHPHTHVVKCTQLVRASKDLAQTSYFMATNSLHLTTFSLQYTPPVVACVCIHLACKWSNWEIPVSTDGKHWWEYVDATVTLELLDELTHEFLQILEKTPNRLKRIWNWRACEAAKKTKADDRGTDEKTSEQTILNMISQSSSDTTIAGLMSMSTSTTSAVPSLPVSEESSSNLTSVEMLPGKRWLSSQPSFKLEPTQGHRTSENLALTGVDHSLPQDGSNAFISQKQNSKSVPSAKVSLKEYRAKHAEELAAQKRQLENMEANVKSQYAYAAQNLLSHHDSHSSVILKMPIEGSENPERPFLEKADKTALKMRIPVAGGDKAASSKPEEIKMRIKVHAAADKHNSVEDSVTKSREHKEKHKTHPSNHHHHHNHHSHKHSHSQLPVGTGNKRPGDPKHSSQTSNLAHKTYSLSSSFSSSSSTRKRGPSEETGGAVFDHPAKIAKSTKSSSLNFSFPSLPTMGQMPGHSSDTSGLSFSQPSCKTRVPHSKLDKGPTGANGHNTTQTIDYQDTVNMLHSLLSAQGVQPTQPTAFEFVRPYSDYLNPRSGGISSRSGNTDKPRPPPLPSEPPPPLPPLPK
CDK9/cyclin T1, sequence (P50750 whole entry, the tested form may be a part): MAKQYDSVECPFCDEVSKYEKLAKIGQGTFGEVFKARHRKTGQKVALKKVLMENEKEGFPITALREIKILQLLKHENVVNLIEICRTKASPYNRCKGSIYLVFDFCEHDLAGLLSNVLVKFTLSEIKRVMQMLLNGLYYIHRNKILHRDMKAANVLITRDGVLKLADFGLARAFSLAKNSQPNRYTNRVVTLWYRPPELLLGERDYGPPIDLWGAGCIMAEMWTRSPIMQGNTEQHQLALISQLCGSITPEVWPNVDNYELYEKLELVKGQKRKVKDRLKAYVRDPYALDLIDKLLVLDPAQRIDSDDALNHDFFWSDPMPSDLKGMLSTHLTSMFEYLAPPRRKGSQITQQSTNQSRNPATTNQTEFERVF

SN12C = assay: Antitumor activity against human SN12C cells assessed as cell growth inhibition at 10 uM incubated for 48 hrs by sulforhodamine B assay; format: functional; details: read-out: GI; procedure, shortened: as §1
OVCAR-3 = assay: Antitumor activity against human OVCAR-3 cells assessed as cell growth inhibition at 10 uM incubated for 48 hrs by sulforhodamine B assay; format: functional; details: read-out: GI; procedure, shortened: as §1
SK-MEL-2 = assay: Antitumor activity against human SK-MEL-2 cells assessed as cell growth inhibition at 10 uM incubated for 48 hrs by sulforhodamine B assay; format: functional; details: read-out: GI; procedure, shortened: as §1
NCI-H226 = assay: Antitumor activity against human NCI-H226 assessed as cell growth inhibition at 10 uM incubated for 48 hrs by sulforhodamine B assay; format: functional; details: read-out: GI; procedure, shortened: as §1
K562 = assay: Antitumor activity against human K562 cells assessed as cell growth inhibition at 10 uM incubated for 48 hrs by sulforhodamine B assay; format: functional; details: read-out: GI; procedure, shortened: as §1
Carbonic anhydrase 12 = Carbonic anhydrase 12 (Homo sapiens, UniProt O43570); assay: Inhibition of recombinant human carbonic anhydrase 12 preincubated with enzyme for 15 mins by phenol red dye based stopped flow CO2 hydrase assay
Carbonic anhydrase 12, sequence (O43570 whole entry): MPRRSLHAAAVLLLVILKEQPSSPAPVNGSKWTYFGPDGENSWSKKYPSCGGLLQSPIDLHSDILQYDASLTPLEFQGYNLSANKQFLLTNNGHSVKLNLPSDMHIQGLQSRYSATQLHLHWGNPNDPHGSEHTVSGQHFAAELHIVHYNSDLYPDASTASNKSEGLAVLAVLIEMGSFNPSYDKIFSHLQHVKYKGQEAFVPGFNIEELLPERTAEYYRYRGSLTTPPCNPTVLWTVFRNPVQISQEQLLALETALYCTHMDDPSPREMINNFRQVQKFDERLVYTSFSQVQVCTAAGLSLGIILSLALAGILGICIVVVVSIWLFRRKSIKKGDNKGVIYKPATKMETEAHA

T47D = assay: Antitumor activity against human T-47D cells assessed as cell growth inhibition at 10 uM incubated for 48 hrs by sulforhodamine B assay; format: functional; details: read-out: GI; procedure, shortened: as §2
NCI/ADR-RES = assay: Antitumor activity against human NCI/ADR-RES cells assessed as cell growth inhibition at 10 uM incubated for 48 hrs by sulforhodamine B assay; format: functional, cell-based; procedure, shortened: as §1
HCT-116 = assay: Antitumor activity against human HCT116 cells assessed as cell growth inhibition at 10 uM incubated for 48 hrs by sulforhodamine B assay; format: functional; details: read-out: GI; procedure, shortened: as §1
Carbonic anhydrase 2 = Carbonic anhydrase 2 (Homo sapiens, UniProt P00918); assay: Inhibition of recombinant human carbonic anhydrase 2 preincubated with enzyme for 15 mins by phenol red dye based stopped flow CO2 hydrase assay
MCF7 = assay: Antitumor activity against human MCF7 cells assessed as cell growth inhibition at 10 uM incubated for 48 hrs by sulforhodamine B assay; format: functional; details: read-out: GI; procedure, shortened: as §1
MDA-MB-468 = assay: Antitumor activity against human MDA-MB-468 cells assessed as cell growth inhibition at 10 uM incubated for 48 hrs by sulforhodamine B assay; format: functional; details: read-out: GI; procedure, shortened: as §1
CCRF-CEM = assay: Antitumor activity against human CCRF-CEM cells assessed as cell growth inhibition at 10 uM incubated for 48 hrs by sulforhodamine B assay; format: functional; details: read-out: GI; procedure, shortened: as §1
SF-268 = assay: Antitumor activity against human SF268 cells assessed as cell growth inhibition at 10 uM incubated for 48 hrs by sulforhodamine B assay; format: functional; details: read-out: GI; procedure, shortened: as §1

Structure (SMILES): Cc1ccc(-c2nc3c(/N=N/c4ccc(S(N)(=O)=O)cc4)c(N)nn3c(N)c2C#N)cc1
- inhibition of growth at 10 µM (NCI-H522): 71%
- inhibition of growth at 10 µM (LOX IMVI): 78%
- inhibition of growth at 10 µM (DU-145): 65%
- inhibition of growth at 10 µM (HOP-62): 57%
- inhibition of growth at 10 µM (MDA-MB-231): 60%
- inhibition of growth at 10 µM (RPMI-8226): 116%
- Ki (Carbonic anhydrase 9): 44.3 nM
- inhibition of growth at 10 µM (SK-MEL-5): 152%
- inhibition of growth at 10 µM (NCI-H322M): 34%
- inhibition of growth at 10 µM (SF-539): 69%
- inhibition of growth at 10 µM (RXF 393): 72%
- inhibition of growth at 10 µM (PC-3): 68%
- inhibition of growth at 10 µM (KM12): 71%
- IC50 [1]: 11600 nM
- Ki (Carbonic anhydrase 1): 3530 nM
- inhibition of growth at 10 µM (BT-549): 44%
- inhibition of growth at 10 µM (MOLT-4): 96%
- inhibition of growth at 10 µM (IGROV-1): 63%
- inhibition of growth at 10 µM (OVCAR-8): 56%
- inhibition of growth at 10 µM (UO-31): 31%
- inhibition of growth at 10 µM (SNB-75): 51%
- inhibition of growth at 10 µM (U-251): 68%
- IC50 (CDK9/cyclin T1): > 12500 nM
- inhibition of growth at 10 µM (SN12C): 67%
- inhibition of growth at 10 µM (OVCAR-3): 76%
- inhibition of growth at 10 µM (SK-MEL-2): 73%
- inhibition of growth at 10 µM (NCI-H226): 35%
- inhibition of growth at 10 µM (K562): 80%
- Ki (Carbonic anhydrase 12): 48.8 nM
- inhibition of growth at 10 µM (T47D): 66%
- Activity (NCI/ADR-RES): inactive
- inhibition of growth at 10 µM (HCT-116): 86%
- Ki (Carbonic anhydrase 2): 638 nM
- inhibition of growth at 10 µM (MCF7): 72%
- inhibition of growth at 10 µM (MDA-MB-468): 94%
- inhibition of growth at 10 µM (CCRF-CEM): 88%
- inhibition of growth at 10 µM (SF-268): 65%

Structure (SMILES): N#Cc1c(-c2ccc(Br)cc2)nc2c(/N=N/c3ccc(S(N)(=O)=O)cc3)c(N)nn2c1N
- inhibition of growth at 10 µM (NCI-H522): 61%
- inhibition of growth at 10 µM (LOX IMVI): 71%
- inhibition of growth at 10 µM (DU-145): 67%
- inhibition of growth at 10 µM (HOP-62): 48%
- inhibition of growth at 10 µM (MDA-MB-231): 59%
- inhibition of growth at 10 µM (RPMI-8226): 114%
- Ki (Carbonic anhydrase 9): 65.7 nM
- inhibition of growth at 10 µM (SK-MEL-5): 54%
- inhibition of growth at 10 µM (NCI-H322M): 25%
- inhibition of growth at 10 µM (SF-539): 61%
- inhibition of growth at 10 µM (RXF 393): 58%
- inhibition of growth at 10 µM (PC-3): 62%
- inhibition of growth at 10 µM (KM12): 48%
- IC50 [1]: > 12500 nM
- Ki (Carbonic anhydrase 1): 4160 nM
- inhibition of growth at 10 µM (BT-549): 26%
- inhibition of growth at 10 µM (MOLT-4): 98%
- inhibition of growth at 10 µM (IGROV-1): 59%
- inhibition of growth at 10 µM (OVCAR-8): 53%
- inhibition of growth at 10 µM (UO-31): 41%
- inhibition of growth at 10 µM (SNB-75): 43%
- inhibition of growth at 10 µM (U-251): 59%
- IC50 (CDK9/cyclin T1): > 12500 nM
- inhibition of growth at 10 µM (SN12C): 54%
- inhibition of growth at 10 µM (OVCAR-3): 45%
- inhibition of growth at 10 µM (SK-MEL-2): 57%
- inhibition of growth at 10 µM (NCI-H226): 34%
- inhibition of growth at 10 µM (K562): 64%
- Ki (Carbonic anhydrase 12): 43.2 nM
- inhibition of growth at 10 µM (T47D): 68%
- Activity (NCI/ADR-RES): inactive
- inhibition of growth at 10 µM (HCT-116): 75%
- Ki (Carbonic anhydrase 2): 885 nM
- inhibition of growth at 10 µM (MCF7): 68%
- inhibition of growth at 10 µM (MDA-MB-468): 76%
- inhibition of growth at 10 µM (CCRF-CEM): 104%
- inhibition of growth at 10 µM (SF-268): 44%

From ChEMBL document CHEMBL4680175, “Sulfonamide-based ring-fused analogues for CAN508 as novel carbonic anhydrase inhibitors endowed with antitumor activity: Design, synthesis, and in vitro biological evaluation” (Eur J Med Chem, 2020)
